Experimental data published in ChEMBL document CHEMBL2163312, “Virtual screening identifies novel sulfonamide inhibitors of ecto-5'-nucleotidase” (J Med Chem, 2012).

The compounds below were run against T1, 5'-nucleotidase (Rattus norvegicus, UniProt P21588) (assay: Inhibition of rat recombinant ecto-5'-nucleotidase using [3H]AMP substrate).
T1 sequence (P21588 whole entry): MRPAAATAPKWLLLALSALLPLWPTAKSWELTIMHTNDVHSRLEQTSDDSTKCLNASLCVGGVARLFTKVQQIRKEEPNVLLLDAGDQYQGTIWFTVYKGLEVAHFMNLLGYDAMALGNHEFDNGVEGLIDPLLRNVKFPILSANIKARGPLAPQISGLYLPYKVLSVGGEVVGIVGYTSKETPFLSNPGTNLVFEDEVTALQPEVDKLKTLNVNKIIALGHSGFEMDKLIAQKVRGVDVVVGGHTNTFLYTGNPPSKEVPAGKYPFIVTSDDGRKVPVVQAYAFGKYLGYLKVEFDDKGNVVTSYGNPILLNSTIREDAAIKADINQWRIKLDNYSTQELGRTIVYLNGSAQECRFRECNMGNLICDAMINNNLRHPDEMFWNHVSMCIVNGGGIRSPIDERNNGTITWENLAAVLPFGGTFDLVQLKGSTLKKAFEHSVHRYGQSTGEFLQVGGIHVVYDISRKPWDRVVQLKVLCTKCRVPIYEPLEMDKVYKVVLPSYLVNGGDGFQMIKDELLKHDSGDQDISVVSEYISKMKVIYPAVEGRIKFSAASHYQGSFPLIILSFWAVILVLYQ
In short: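 Purified recombinant rat enzyme in a radioactive assay with [3H]AMP as substrate at 5 μM (near Km). Compounds were screened first at 100 and 10 μM. Full concentration–response curves were run for potent compounds to obtain IC50. Inhibition mechanism: 10 substrate concentrations at three inhibitor concentrations, with velocity normalized to Vmax without inhibitor.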
An IC50 of 6.54 µM was found for `NS(=O)(=O)c1ccc(N/N=C/c2c(O)ccc3ccccc23)c([N+](=O)[O-])c1` in this work.
An IC50 of 9.46 µM was found for `NS(=O)(=O)c1ccc(N/N=C/c2ccccc2O)c([N+](=O)[O-])c1` in this work.
An IC50 of 45.1 µM was found for `Cc1oc(-c2ccc(Cl)cc2)cc1C(=O)Nc1ccc(S(N)(=O)=O)cc1` in this work.
An IC50 of 74.8 µM was found for `NS(=O)(=O)c1ccc(NC(=O)c2cc3cc(Cl)cc(Cl)c3oc2=O)cc1` in this work.
An IC50 of 15.5 µM was found for `NS(=O)(=O)c1cc(Cl)c(NC(=O)c2c(O)[nH]c3ccccc3c2=O)c(Cl)c1` in this work.
An IC50 of 7.1 µM was found for `O=C(NC(=S)Nc1ccc(S(=O)(=O)c2ccc(NC(=S)NC(=O)c3ccccc3)cc2)cc1)c1ccccc1` in this work.
An IC50 of 16.6 µM was found for `COc1cccc2cc(C(=O)Nc3ccc(S(N)(=O)=O)cc3)c(=O)oc12` in this work.
An IC50 of 18.4 µM was found for `NS(=O)(=O)c1ccc(N/N=C/c2cccc(O)c2)c([N+](=O)[O-])c1` in this work.
An IC50 of 3.99 µM was found for `NS(=O)(=O)c1ccc(N/N=C/c2cccc(Oc3ccccc3)c2)c([N+](=O)[O-])c1` in this work.
An IC50 of 50.9 µM was found for `Cc1c(NC(=O)c2ccc3c(c2)NC(=O)CO3)c(=O)n(-c2ccccc2)n1C` in this work.
An IC50 of 46.5 µM was found for `CCOc1ccc(C(=O)NC(=S)Nc2ccc(S(N)(=O)=O)cc2)cc1Cl` in this work.
An IC50 of 8.03 µM was found for `NS(=O)(=O)c1ccc(N/N=C/c2ccc(O)cc2)c([N+](=O)[O-])c1` in this work.
